Bioassay records: PubChem, Johns Hopkins Ion Channel Center
RGS4 act: potentiators or activators of RGS4 | hit rate 0.92% among 310,000 | B-score at 10 µM | HEK293 M3R/inducible RGS4, carbachol calcium flux Fluo4; stronger effect = lower value;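 active = B-score of the integrated calcium signal more than 4 SD below the library mean, with starting fluorescence not abnormally high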;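 note: negative B-score means reduced calcium response which marks RGS4 activation or potentiation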
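Material: M3R-expressing HEK293 line, RGS4 induced by doxycycline | Schedule: Overnight RGS4 induction, 30 min dye load 37 °C, 20 min compound RT | Measured by: Fluo4 fluorescence kinetic imaging of calcium | Read-out: Integrated calcium ratio converted to B score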
MrgX1 antag: blocks BAM8-22 activation of human MrgX1 receptor. Q96LB2. MRGX1-HEK293 calcium flux, Fluo-4, BAM8-22 antagonism; stronger effect = lower value. B-score at 10 µM. hit rate 1.3% among 310,000;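 active = calcium-response B-score plate-corrected more than 3 library SD below zero, starting fluorescence within 5 deviations, no agonist response on first addition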;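 note: peak minus trough fluorescence over baseline after final BAM8-22 challenge near maximal dose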
Target sequence (Q96LB2 whole entry, looked up): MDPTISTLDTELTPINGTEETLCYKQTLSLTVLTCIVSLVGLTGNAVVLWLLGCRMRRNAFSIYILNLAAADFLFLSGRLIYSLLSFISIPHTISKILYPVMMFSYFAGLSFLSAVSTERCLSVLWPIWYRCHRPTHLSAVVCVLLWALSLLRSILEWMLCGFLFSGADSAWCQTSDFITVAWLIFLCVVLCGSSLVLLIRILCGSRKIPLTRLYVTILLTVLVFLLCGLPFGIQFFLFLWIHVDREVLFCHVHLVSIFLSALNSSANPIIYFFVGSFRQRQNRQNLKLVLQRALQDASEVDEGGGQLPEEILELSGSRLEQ
MrgX1 agonist: agonists of human MrgX1 receptor. Q96LB2. B-score at 10 µM. MrgX1-HEK293 cells, Fluo-4 calcium fluorescence, agonist mode; stronger effect = higher value. AID 588627. hit rate 0.44% among 310,000;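 active = calcium response B-score plate-corrected fluorescence ratio at least 3 library SD, with starting fluorescence B-score inside 5 SD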
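Material: MrgX1-expressing HEK293 cells; input: 15,000 cells per well; doses: test compound given as first of three sequential additions; schedule: overnight plating before 1 h dye loading; technique: Fluo-4 NW calcium-flux fluorescence, kinetic read; evaluation: baseline-normalised fluorescence change ratio, B-scored; control set: plate-wise positive and negative controls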
MrgX1 allo act: allosterically activates human MrgX1 receptor signaling. Q96LB2. MrgX1-HEK293, Fluo-4 calcium flux, FDSS; stronger effect = higher value. B-score at 10 µM. hit rate 0.63% among 310,000;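 active = plate-corrected calcium response at least 3 library SD above typical, normal starting fluorescence, not activating the receptor alone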;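 note: compound read alongside a low EC10 to EC30 dose of BAM8-22 agonist; peak minus trough fluorescence over baseline measured at the second addition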
RGS4 block: human RGS4 inhibition. HEK293 M3R/RGS4 inducible, Fluo-4 calcium flux; stronger effect = higher value; triggered by carbachol at its EC20. B-score at 10 µM. hit rate 0.45% among 310,000;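 active = B-score, a plate-corrected calcium signal, over three deviations above library mean, with baseline fluorescence within five deviations of library mean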;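 note: RGS4 expression induced by doxycycline in cells with stable M3 receptor; B-score is computed from the integrated fluorescence ratio over baseline after carbachol; higher B-score means a larger calcium signal and so more RGS4 inhibition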
Target sequence (P49798 whole entry, looked up): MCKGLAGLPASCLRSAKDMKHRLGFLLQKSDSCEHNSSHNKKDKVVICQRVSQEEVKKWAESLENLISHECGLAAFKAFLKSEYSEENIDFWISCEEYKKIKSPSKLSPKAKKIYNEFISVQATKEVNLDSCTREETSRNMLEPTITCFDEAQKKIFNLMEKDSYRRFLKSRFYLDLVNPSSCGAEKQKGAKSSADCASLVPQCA
MrgX1 allo conf: confirmation of human MrgX1 receptor positive allosteric modulators; hit rate 13% among 1,200; AID 602413; activation (ratio percentage), % at 10 µM; shares compounds with MrgX1 allo act; MrgX1-HEK293, Fluo-4 calcium fluorescence, FDSS;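 active = ratio at least 3 SD above the weak peptide control, stable starting fluorescence, no direct agonism earlier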;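 note: compound followed by low BAM8-22 agonist challenge near EC20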
HEK293 Ca flux: counter-screen for MrgX1 antagonists: effect in parental HEK293 cells | shares compounds with MrgX1 antag | Fluo-4 calcium fluorescence, FDSS | fluorescence ratio F(max-min)/F0 at 10 µM | hit rate 2% among 4,000 | AID 624111;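 active = duplicate-averaged calcium fluorescence ratio at least three times the standard deviation of buffer wells, a nonspecific response in parental cells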
HEK293 Ca counter: counter-screen for MrgX1 allosteric activators: effect in parental HEK293 cells | shares compounds with MrgX1 antag | parental HEK293 calcium flux, Fluo-4 fluorescence ratio; stronger effect = higher value | fluorescence ratio F(max-min)/F0 at 10 µM | hit rate 0.4% among 4,000 | AID 624114;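 active = calcium fluorescence ratio, averaged over duplicates, at least 3 SD of the buffer-well ratio, meaning a nonspecific response in receptor-free cells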;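 note: untransfected parental HEK293 lacking MrgX1 used as counterscreen for MrgX1 allosteric activators; fluorescence change taken during the second addition on a kinetic imager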
HEK293 Ca cntr2: activity in parental HEK293 cells lacking MrgX1 receptor. fluorescence ratio F(max-min)/F0 at 10 µM. hit rate 8.7% among 4,000. Fluo-4 calcium fluorescence (FDSS); stronger effect = higher value. shares compounds with MrgX1 antag. AID 624115;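 active = calcium fluorescence ratio at least three times the spread of buffer wells, meaning a non-specific response in parental cells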
* marks the source's active call; other numbers are inactive results; i = inactive; x = no result shown. The list is not random: actives were taken first. Their share in the collection is about 3.5%.

SMILES	RGS4 act	MrgX1 antag	MrgX1 agonist	MrgX1 allo act	RGS4 block	MrgX1 allo conf	HEK293 Ca flux	HEK293 Ca counter	HEK293 Ca cntr2
O=C(Nc1ccc(NC(=O)c2ccc(Cl)c(S(=O)(=O)N3CCOCC3)c2)cc1)c1ccccc1	i	i	i	i	i	x	x	x	x
Cc1ccc(-n2nc(-c3ccco3)cc2C(=O)O)cc1	i	i	i	24.8*	i	5.6%*	i	i	i
COc1ccc(-c2cn[nH]c2-c2ccc(OC)cc2O)cc1	i	i	i	16.4*	i	12.4%*	i	i	i
COc1ccc(CNc2ccccc2)cc1Br	i	i	i	9.41*	i	i	i	i	i
COc1ccc(NC(=O)Nc2ccc(O)c3ccccc23)cc1	i	i	i	i	i	x	x	x	x
CC(NS(=O)(=O)c1ccc([N+](=O)[O-])cc1)C(=O)NN (stereo not drawn)	i	i	i	i	i	x	x	x	x
CN(C)c1cc(Nc2ccc(O)cc2)c([N+](=O)[O-])c2nonc12	i	i	i	i	i	x	x	x	x
O=C(OCC(=O)N(CCc1ccccc1)Cc1ccccc1)c1ccccc1O	i	i	i	i	i	x	x	x	x
COc1ccc(NC(C)(C)c2nnnn2-c2c(C)cccc2C)cc1	i	i	i	6.56*	i	i	i	i	i
CC1C(=O)N(Cc2ccccc2F)c2ccccc2N1C(=O)c1c(F)cccc1F (stereo not drawn)	i	i	i	9*	i	i	i	i	i
COc1cccc(Nc2ncccc2C(=O)Nc2ccccc2)c1	i	i	i	7.55*	i	i	i	i	i
O=Cc1c[nH]c2ccc(S(=O)(=O)N3CCOCC3)cc12	i	i	i	i	i	x	x	x	x
Cc1sc2ncnc(N/N=C/c3ccc(O)cc3)c2c1C	i	i	i	i	i	x	x	x	x
COc1ccc(Br)cc1CNC(=O)C1CCN(c2nnc(N3CCCC3=O)s2)CC1	i	i	i	i	i	x	x	x	x
COc1ccc(-c2csc(NC(=O)CCCc3nc4ccccc4c(=O)[nH]3)n2)cc1OC	-7.4*	i	i	11.1*	i	i	i	i	i
O=C(NCc1ccc(F)cc1)C(=O)NCC1CCCN1S(=O)(=O)c1ccccc1 (stereo not drawn)	i	i	i	i	i	x	x	x	x
Cc1ccc(-c2[nH]ncc2C(=O)c2ccc(Br)cc2)c(O)c1	i	i	i	8.66*	i	i	i	i	i
COc1ccccc1NC(=S)N(Cc1ccccc1)Cc1ccccn1	i	i	i	6.58*	i	i	i	i	i
COc1ccc(S(=O)(=O)Nc2cc3[nH]c(=O)oc3cc2C)cc1	i	i	i	i	i	x	x	x	x
COc1ccc(N2C(=O)C3CCCN3C2=O)cc1 (stereo not drawn)	i	i	i	10.4*	i	i	i	i	i
COC(=O)c1cc(S(=O)(=O)NC2CCC(C)CC2)cn1C (stereo not drawn)	i	i	i	i	i	x	x	x	x
CCc1ccccc1NC(=O)CN1CCN(CC(=O)Nc2cc(C)ccc2OC)CC1	i	i	i	i	i	x	x	x	x
Cc1ccc(-c2csc(NC(=O)C3CC=CCC3C(=O)O)c2C(=O)OC(C)C)cc1 (stereo not drawn)	i	i	i	7.3*	i	i	i	i	i
Cc1sc2ncnc(N3CCCCC3C)c2c1C (stereo not drawn)	i	i	i	12.5*	i	6.3%*	i	i	i
O=C(Nc1ccccc1F)Nc1ccccc1F	i	i	i	7.2*	i	i	i	i	i
SMILES	RGS4 act	MrgX1 antag	MrgX1 agonist	MrgX1 allo act	RGS4 block	MrgX1 allo conf	HEK293 Ca flux	HEK293 Ca counter	HEK293 Ca cntr2
Cc1ccc(S(=O)(=O)N2[C@@H](c3ccccc3F)C(C(=O)O)=CC[C@H]2c2ccc(C(C)C)cc2)cc1	x	i	i	i	x	x	x	x	x
O=C(CC1Sc2ccccc2NC1=O)OC(C(=O)NCCc1ccccc1)c1cccnc1 (stereo not drawn)	i	i	i	8.54*	i	i	i	i	i
CCOc1cc(C)c(Cl)cc1S(=O)(=O)N(CC)CC	i	i	i	7.53*	i	i	i	i	i
CCC(C)(C)C(=O)O[C@H]1C[C@@H](C)C=C2C=C[C@H](C)[C@H](CC[C@@H]3C[C@@H](O)CC(=O)O3)[C@H]21	i	i	i	i	i	x	x	x	x
COC(=O)c1ccc(Cn2nc(-c3ccc(C)cc3)ccc2=O)cc1	i	i	i	i	i	x	x	x	x
CCn1c(/C=C/c2ccc(O)cc2)nc2ccccc2c1=O	i	i	i	i	i	x	x	x	x
O=C(c1cc(Br)ccc1Cl)N1CCN(c2ccccn2)CC1	i	i	i	i	i	x	x	x	x
O=C(NCc1ccccc1Cl)c1ccc2nc[nH]c2c1	i	i	i	i	i	x	x	x	x
Cc1ccc(OCCCNCCO)c(Br)c1	i	i	i	7.53*	i	i	i	i	i
O=[N+]([O-])c1c(NCCCO)cc(Sc2ccc(Cl)cc2)c2nonc12	i	i	i	i	i	x	x	x	x
COC(=O)c1cc(=O)n2c(-c3ccccc3)csc2n1	i	i	i	i	i	x	x	x	x
Cc1cc(S(=O)(=O)Nc2noc3ccccc23)ccc1F	i	i	i	i	i	x	x	x	x
Cc1ccc(C(=O)c2cn[nH]c2-c2cc(Cl)ccc2O)cc1	i	i	i	10.8*	i	i	i	i	i
Cc1ccc(Sc2ncccc2C(=O)N(C)Cc2cccs2)c(C)c1	i	i	i	24.7*	i	i	i	i	i
